Measured values published in ChEMBL document CHEMBL3124849, “Total synthesis of burkholdacs A and B and 5,6,20-tri-epi-burkholdac A: HDAC inhibition and antiproliferative activity” (Eur J Med Chem, 2014).

Assays:
SF-268 = experiment: Cytotoxicity against human SF268 cells by SRB assay; format: functional
In short: (§1)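 Tested at the Japanese Foundation for Cancer Research panel of 39 human cancer cell lines. Five concentrations per compound, spanning 10^-10 to 10^-6 M or 10^-8 to 10^-4 M. Growth measured by sulforhodamine B colorimetry. GI50 is the concentration giving 50% growth inhibition relative to control.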

U-251 = experiment: Cytotoxicity against human U251 cells by SRB assay; format: functional; in short: as §1
MDA-MB-231 = experiment: Cytotoxicity against human MDA-MB-231 cells by SRB assay; format: functional; in short: as §1
[1] = Cytotoxicity against human HBC5 cells by SRB assay; format: functional; in short: as §1
MCF7 = experiment: Cytotoxicity against human MCF7 cells by SRB assay; format: functional; in short: as §1
[2] = Cytotoxicity against human BSY1 cells by SRB assay; format: functional; conditions: BSY-1; in short: as §1
[3] = Cytotoxicity against human HBC4 cells by SRB assay; format: functional; in short: as §1
[4] = molecular target: T1, Protein deacetylase HDAC6 (Mus musculus, UniProt Q9Z2V5); experiment: Inhibition of mouse HDAC6 expressed in human 293T cells using Ac-KGLGK(Ac)-MCA as substrate after 30 mins by fluorescence assay; format: cell-based
T1 sequence (Q9Z2V5 whole entry): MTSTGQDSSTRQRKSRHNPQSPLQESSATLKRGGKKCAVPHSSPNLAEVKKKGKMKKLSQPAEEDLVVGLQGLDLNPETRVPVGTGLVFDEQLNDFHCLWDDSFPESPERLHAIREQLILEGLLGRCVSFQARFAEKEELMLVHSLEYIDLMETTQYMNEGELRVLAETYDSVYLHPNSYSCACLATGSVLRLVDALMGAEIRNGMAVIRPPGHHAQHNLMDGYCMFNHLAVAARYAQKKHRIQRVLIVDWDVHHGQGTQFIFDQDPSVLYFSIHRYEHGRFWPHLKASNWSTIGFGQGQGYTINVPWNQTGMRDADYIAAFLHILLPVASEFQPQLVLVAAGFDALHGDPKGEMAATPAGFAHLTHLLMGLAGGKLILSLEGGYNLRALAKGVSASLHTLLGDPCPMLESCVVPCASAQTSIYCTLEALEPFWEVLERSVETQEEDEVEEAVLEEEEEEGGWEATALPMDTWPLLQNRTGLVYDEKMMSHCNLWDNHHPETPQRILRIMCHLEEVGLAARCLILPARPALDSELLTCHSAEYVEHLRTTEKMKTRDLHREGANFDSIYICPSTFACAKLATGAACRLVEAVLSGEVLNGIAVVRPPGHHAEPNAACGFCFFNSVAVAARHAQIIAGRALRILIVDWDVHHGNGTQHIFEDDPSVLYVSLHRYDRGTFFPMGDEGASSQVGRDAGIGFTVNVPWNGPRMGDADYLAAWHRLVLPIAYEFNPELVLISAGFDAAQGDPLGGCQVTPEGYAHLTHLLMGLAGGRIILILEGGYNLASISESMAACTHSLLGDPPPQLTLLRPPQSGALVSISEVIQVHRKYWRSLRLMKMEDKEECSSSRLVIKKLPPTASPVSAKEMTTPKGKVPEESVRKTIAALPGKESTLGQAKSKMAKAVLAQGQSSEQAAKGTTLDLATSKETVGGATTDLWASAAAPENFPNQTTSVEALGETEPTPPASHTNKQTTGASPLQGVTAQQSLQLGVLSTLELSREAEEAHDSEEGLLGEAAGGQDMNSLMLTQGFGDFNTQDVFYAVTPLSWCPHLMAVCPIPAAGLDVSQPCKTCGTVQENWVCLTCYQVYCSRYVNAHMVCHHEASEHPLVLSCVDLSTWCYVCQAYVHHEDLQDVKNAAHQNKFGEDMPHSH

Histone deacetylase 1 [5] = molecular target: T2, Histone deacetylase 1 (Homo sapiens, UniProt Q13547); experiment: Inhibition of human HDAC1 expressed in human 293T cells using Ac-KGLGK(Ac)-MCA as substrate after 30 mins by fluorescence assay
T2 sequence (Q13547 whole entry): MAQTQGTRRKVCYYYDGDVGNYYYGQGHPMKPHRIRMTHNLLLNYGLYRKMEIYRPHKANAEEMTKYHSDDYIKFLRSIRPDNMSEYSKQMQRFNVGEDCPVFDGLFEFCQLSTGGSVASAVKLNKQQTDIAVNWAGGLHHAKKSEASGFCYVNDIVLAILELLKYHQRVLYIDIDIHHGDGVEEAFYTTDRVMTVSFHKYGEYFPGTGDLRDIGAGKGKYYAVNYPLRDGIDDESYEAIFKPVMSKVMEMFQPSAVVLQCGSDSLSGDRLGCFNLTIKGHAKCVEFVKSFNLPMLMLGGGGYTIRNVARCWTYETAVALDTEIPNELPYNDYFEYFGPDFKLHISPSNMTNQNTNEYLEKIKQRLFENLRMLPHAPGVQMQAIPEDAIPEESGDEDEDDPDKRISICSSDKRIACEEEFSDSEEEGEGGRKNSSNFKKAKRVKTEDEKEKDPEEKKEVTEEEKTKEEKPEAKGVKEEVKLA

PC-3 = experiment: Cytotoxicity against human PC3 cells by SRB assay; format: functional; in short: as §1
DU-145 = experiment: Cytotoxicity against human DU145 cells by SRB assay; format: functional; in short: as §1
[6] = Cytotoxicity against human MKN45 cells by SRB assay; format: functional; conditions: MKN-45; in short: as §1
[7] = Cytotoxicity against human MKN74 cells by SRB assay; format: functional; conditions: MKN-74; in short: as §1
[8] = Cytotoxicity against human MKN7 cells by SRB assay; format: functional; conditions: MKN-7; in short: as §1
[9] = Cytotoxicity against human MKN28 cells by SRB assay; format: functional; conditions: MKN-28; in short: as §1
[10] = Cytotoxicity against human MKN1 cells by SRB assay; format: functional; conditions: MKN-1; in short: as §1
St-4 = experiment: Cytotoxicity against human St-4 cells by SRB assay; format: functional; in short: as §1
ACHN = experiment: Cytotoxicity against human ACHN cells by SRB assay; format: functional; in short: as §1
[11] = Cytotoxicity against human RXF631L cells by SRB assay; format: functional; conditions: RXF 631; in short: as §1
SK-OV-3 = experiment: Cytotoxicity against human SKOV3 cells by SRB assay; format: functional; in short: as §1
OVCAR-8 = experiment: Cytotoxicity against human OVCAR8 cells by SRB assay; format: functional; in short: as §1
[12] = Cytotoxicity against human OVCAR5 cells by SRB assay; format: functional; conditions: OVCAR-5; in short: as §1
[13] = Cytotoxicity against human OVCAR4 cells by SRB assay; format: functional; conditions: OVCAR-4; in short: as §1
OVCAR-3 = experiment: Cytotoxicity against human OVCAR3 cells by SRB assay; format: functional; in short: as §1
LOX IMVI = experiment: Cytotoxicity against human LOXIMVI cells by SRB assay; format: functional; in short: as §1
[14] = Cytotoxicity against human DMS273 cells by SRB assay; format: functional; conditions: DMS-273; in short: as §1
[15] = Cytotoxicity against human DMS114 cells by SRB assay; format: functional; conditions: DMS-114; in short: as §1
NCI-H460 = experiment: Cytotoxicity against human NCI-H460 cells by SRB assay; format: functional; in short: as §1
A549 = experiment: Cytotoxicity against human A549 cells by SRB assay; format: functional; in short: as §1
NCI-H226 = experiment: Cytotoxicity against human NCI-H226 cells by SRB assay; format: functional; in short: as §1
NCI-H522 = experiment: Cytotoxicity against human NCI-H522 cells by SRB assay; format: functional; in short: as §1
NCI-H23 = experiment: Cytotoxicity against human NCI-H23 cells by SRB assay; format: functional; in short: as §1
HCT-116 = experiment: Cytotoxicity against human HCT116 cells by SRB assay; format: functional; in short: as §1
HCT-15 = experiment: Cytotoxicity against human HCT15 cells by SRB assay; format: functional; in short: as §1
HT-29 = experiment: Cytotoxicity against human HT-29 cells by SRB assay; format: functional; in short: as §1
KM12 = experiment: Cytotoxicity against human KM12 cells by SRB assay; format: functional; in short: as §1
[16] = Cytotoxicity against human SNB78 cells by SRB assay; format: functional; conditions: SNB-78; in short: as §1
HCC 2998 = experiment: Cytotoxicity against human HCC2998 cells by SRB assay; format: functional; in short: as §1
SNB-75 = experiment: Cytotoxicity against human SNB75 cells by SRB assay; format: functional; in short: as §1
SF-295 = experiment: Cytotoxicity against human SF295 cells by SRB assay; format: functional; in short: as §1
SF-539 = experiment: Cytotoxicity against human SF539 cells by SRB assay; format: functional; in short: as §1
Histone deacetylase 1 [17] = molecular target: T2, Histone deacetylase 1; experiment: Ratio of FK228 IC50 to compound IC50 for human HDAC1 expressed in human 293T cells; format: cell-based
In short: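 FLAG-tagged human HDAC1 was expressed transiently in 293T cells (pcDNA3-HDAC1), immunoprecipitated with anti-FLAG M2 and eluted with FLAG peptide. Enzyme was incubated with 2 mM stock Ac-KGLGK(Ac)-MCA in 20 mM Tris-HCl pH 8.0, 150 mM NaCl, 10% glycerol, 100 μM DTT, for 30 min at 37 °C. Trypsin then released AMC, read by fluorescence. IC50 is the mean of ≥3 dose-response curves; FK228 reference run alongside.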

[18] = Selectivity index, ratio of IC50 for mouse HDAC6 to IC50 for human HDAC1
In short: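 Ratio of HDAC6 IC50 to HDAC1 IC50. Both enzymes were FLAG-immunopurified from transfected 293T cells: human HDAC1 and mouse HDAC6. Each was assayed on Ac-KGLGK(Ac)-MCA with 100 µM DTT at 37 °C for 30 min, developed with trypsin, and AMC read by fluorescence. IC50s are means of ≥3 curves.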

Structure (SMILES): CSCC[C@@H]1NC(=O)C[C@H]2/C=C/CCSSC[C@@H](NC1=O)C(=O)N[C@@H](C(C)C)[C@H](O)CC(=O)O2
- GI50 (SF-268): 960 nM
- GI50 (U-251): 410 nM
- GI50 (MDA-MB-231): 1800 nM
- GI50 [1]: 1900 nM
- GI50 (MCF7): 1800 nM
- GI50 [2]: 1600 nM
- GI50 [3]: 1300 nM
- IC50 [4]: > 10000 nM
- IC50 (Histone deacetylase 1 [5]): 337 nM
- GI50 (PC-3): 1600 nM
- GI50 (DU-145): 1500 nM
- GI50 [6]: 3700 nM
- GI50 [7]: 1500 nM
- GI50 [8]: 2100 nM
- GI50 [9]: 1900 nM
- GI50 [10]: 1400 nM
- GI50 (St-4): 3400 nM
- GI50 (ACHN): 4400 nM
- GI50 [11]: 4000 nM
- GI50 (SK-OV-3): 1700 nM
- GI50 (OVCAR-8): 1900 nM
- GI50 [12]: 1300 nM
- GI50 [13]: 1800 nM
- GI50 (OVCAR-3): 1800 nM
- GI50 (LOX IMVI): 230 nM
- GI50 [14]: 2300 nM
- GI50 [15]: 1300 nM
- GI50 (NCI-H460): 1800 nM
- GI50 (A549): 1400 nM
- GI50 (NCI-H226): 1700 nM
- GI50 (NCI-H522): 360 nM
- GI50 (NCI-H23): 1600 nM
- GI50 (HCT-116): 540 nM
- GI50 (HCT-15): 15000 nM
- GI50 (HT-29): 1400 nM
- GI50 (KM12): 1600 nM
- GI50 [16]: 1700 nM
- GI50 (HCC 2998): 1700 nM
- GI50 (SNB-75): 1000 nM
- GI50 (SF-295): 1600 nM
- GI50 (SF-539): 1800 nM

Structure (SMILES): CSCC[C@H]1NC(=O)C[C@H]2/C=C/CCSSC[C@@H](NC1=O)C(=O)N[C@H](C(C)C)[C@@H](O)CC(=O)O2
- GI50 (SF-268): 1.8 nM
- GI50 (U-251): 2.2 nM
- GI50 (MDA-MB-231): 1.8 nM
- GI50 [1]: 7.8 nM
- GI50 (MCF7): 2 nM
- GI50 [2]: 4 nM
- GI50 [3]: 3 nM
- Ratio IC50 (Histone deacetylase 1 [17]): 3
- Ratio IC50 [18]: 1640
- IC50 [4]: 1970 nM
- IC50 (Histone deacetylase 1 [5]): 1.2 nM
- GI50 (PC-3): 4.4 nM
- GI50 (DU-145): 0.82 nM
- GI50 [6]: 7.6 nM
- GI50 [7]: 1.8 nM
- GI50 [8]: 4.1 nM
- GI50 [9]: 8.5 nM
- GI50 [10]: 0.67 nM
- GI50 (St-4): 8.1 nM
- GI50 (ACHN): 3.4 nM
- GI50 [11]: 1.3 nM
- GI50 (SK-OV-3): 0.78 nM
- GI50 (OVCAR-8): 0.68 nM
- GI50 [12]: 1 nM
- GI50 [13]: 5.8 nM
- GI50 (OVCAR-3): 2.2 nM
- GI50 (LOX IMVI): 0.5 nM
- GI50 [14]: 3 nM
- GI50 [15]: 0.97 nM
- GI50 (NCI-H460): 0.91 nM
- GI50 (A549): 0.57 nM
- GI50 (NCI-H226): 0.47 nM
- GI50 (NCI-H522): 0.2 nM
- GI50 (NCI-H23): 0.64 nM
- GI50 (HCT-116): 0.51 nM
- GI50 (HCT-15): 300 nM
- GI50 (HT-29): 0.65 nM
- GI50 (KM12): 0.76 nM
- GI50 [16]: 460 nM
- GI50 (HCC 2998): 0.67 nM
- GI50 (SNB-75): 3.6 nM
- GI50 (SF-295): 3 nM
- GI50 (SF-539): 0.72 nM
